Measured values from different studies.
Lines come from different studies, so protocols differ.
Target: Dual specificity mitogen-activated protein kinase kinase 5 (MAP2K5, Homo sapiens, UniProt Q13163)
Residues used in one study (Q13163 1-448): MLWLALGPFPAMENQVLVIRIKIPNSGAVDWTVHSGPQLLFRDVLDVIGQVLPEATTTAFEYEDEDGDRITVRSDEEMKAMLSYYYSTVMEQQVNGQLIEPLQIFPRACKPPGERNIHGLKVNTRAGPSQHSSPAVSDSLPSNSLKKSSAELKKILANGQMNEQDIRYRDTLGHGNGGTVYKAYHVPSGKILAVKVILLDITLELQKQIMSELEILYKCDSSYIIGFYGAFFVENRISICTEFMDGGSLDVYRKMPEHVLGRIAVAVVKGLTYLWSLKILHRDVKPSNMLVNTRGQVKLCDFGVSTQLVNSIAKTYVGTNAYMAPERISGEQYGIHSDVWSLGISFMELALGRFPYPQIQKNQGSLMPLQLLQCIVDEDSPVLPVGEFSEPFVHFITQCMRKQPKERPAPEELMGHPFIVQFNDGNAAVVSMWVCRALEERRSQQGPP

SMILES | effect on | method | tested at | remaining binding
COc1ncc2cc3ccccc3nc2c1C#N | cell-free assay | competition with immobilised ligand | 5 µM | 94%
N[C@@H]1CCN(c2nccc(-c3cnn4ncccc34)n2)C1 | binding | – | 1 µM | 97%
O=C(O)c1cc(-c2ccc(C3CCNCC3)cc2)c2ccc(-c3ccc(C(F)(F)F)cc3)cc2c1 | cell-free assay | competition with immobilised ligand | 1 µM | 96%
COc1ccnn2ncc(-c3ccnc(N(C)C)n3)c12 | binding | – | 1 µM | 76%
O=C1NC(c2ccccn2)Sc2ccccc21 (stereo not shown) | cell-free assay | competition with immobilised ligand | 1 µM | 87%
Cc1cnc(Nc2ccc(C(=O)N3CCC(N4CCCC4)CC3)cc2)nc1-c1cc2ccccc2s1 | binding | competition with immobilised ligand | 1 µM | 0.4%
N#Cc1ccc(Nc2ccc3[nH]c(=O)[nH]c3c2)c(Cl)c1 | cell-free assay | competition with immobilised ligand | 1 µM | 100%
O=C(Nc1c[nH]nc1C(=O)NC1CCNCC1)c1cc(F)cc(F)c1 | binding | competition with immobilised ligand | 1 µM | 100%
CN1CCN(c2cnc3c(C4CCN(C(=O)c5ccc(OC(F)(F)F)cc5N)CC4)ncnc3c2)CC1 | cell-free assay | competition with immobilised ligand | 1 µM | 86%
COc1cnc(Nc2cccc(S(N)(=O)=O)c2)nc1N1CCN(c2ccccc2)C(=O)C1 | binding | competition with immobilised ligand | 1 µM | 67%
O=C(c1ccc(Nc2nccc(-c3cc4ccccc4s3)n2)cc1)N1CCC(N2CCCC2)CC1 | binding | competition with immobilised ligand | 1 µM | 16%
CN(C(=O)c1ccccc1)c1cc(N(C)c2ccc3c(c2)CCc2ccc(C(=O)NCCN4CCOCC4)cc2C3=O)ccc1F | cell-free assay | competition with immobilised ligand | 1 µM | 100%
c1cnn2ncc(-c3ccnc(N4CCC45COC5)n3)c2c1 | binding | – | 1 µM | 30%
C[C@@H](c1ccc(-n2cnc3c(N)ncnc32)cc1)N1CCc2nn(C)c(Cc3ccccc3)c2C1=O | binding | competition with immobilised ligand | 0.1 µM | 40%
C[C@H]1CCN(c2nccc(-c3cnn4ncccc34)n2)C1 | binding | – | 1 µM | 81%
Cc1c[nH]c2nccc(Oc3c(F)cc(Nc4cc(Cl)nc(N)n4)cc3F)c12 | cell-free assay | competition with immobilised ligand | 0.1 µM | 82%
CC1CCCN1c1nccc(-c2cnn3ncccc23)n1 (stereo not shown) | binding | – | 1 µM | 100%
O=C(c1ccc(Nc2ncc(Cl)c(-c3ccc(Cl)s3)n2)cc1)N1CCC(N2CCCC2)CC1 | binding | competition with immobilised ligand | 1 µM | 0.85%
CN(C)c1nccc(-c2cnn3ncccc23)n1 | binding | – | 1 µM | 68%
COc1cnc(Nc2cccc(S(N)(=O)=O)c2)nc1N1CCN(c2ccccc2)CC1 | binding | competition with immobilised ligand | 1 µM | 84%
Cc1noc([C@H]2C[C@@H](c3ccc(C(F)(F)F)cc3)CN(C(=O)N3CCS(=O)(=O)C3)C2)n1 | cell-free assay | competition with immobilised ligand | 1 µM | 78%
CN(C)c1nccc(-c2cnc3ncccn23)n1 | binding | – | 1 µM | 48%
